Screening results from PubChem BioAssay.
Rows were chosen to be rich in hits. Some 4.8% of all compounds tested hit in one or more screens of this group.
NALP1 inh: NALP1 inhibition. inhibition, % at 10 µM. hit rate 0.61% among 280,000. S. cerevisiae NALP1/ASC/caspase-1 growth, X-gal OD620, 72 h; in the data active = inhibition mostly above about 24%, no sharp cut-off; inactive = mostly below about 32%
NALP3 yeast inh: NALP3 inhibition in yeast; Yeast reconstituted NLRP3/ASC/caspase-1, beta-gal luminescence, 24 h; inhibition, % at 10 µM; hit rate 0.39% among 330,000; AID 2825;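 active = inhibition of 50% or more; inactive = inhibition below 50%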;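 also: plate controls were induced DMSO wells for no effect and uninduced yeast grown without galactose for full effect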
Calb FLC: affects C. albicans growth with fluconazole; hit rate 0.57% among 300,000; C. albicans CaCi-2 + fluconazole, Alamar Blue growth, 48 h; growth inhibition, % (concentration not given with the values); AID 1979;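 active = growth inhibition above about 58% in most replicates, limit read from the data, passing the limit was not always enough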;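 also: all wells also contain fluconazole at 8 µg/ml as a sub-toxic cotreatment; 0% = median of DMSO wells and 100% = median of geldanamycin control wells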
ATG4B inhibitor: blocks human ATG4B protease cleavage of LC3 substrate. AID 504462. ATG4B cleavage of LC3-PLA2, NBD-HPC fluorescence, 1 h. hit rate 0.51% among 340,000. inhibition, % at 8.33 µM. Q9Y4P1; in the data active = inhibition above about 40%
Target sequence (Q9Y4P1 whole entry, looked up): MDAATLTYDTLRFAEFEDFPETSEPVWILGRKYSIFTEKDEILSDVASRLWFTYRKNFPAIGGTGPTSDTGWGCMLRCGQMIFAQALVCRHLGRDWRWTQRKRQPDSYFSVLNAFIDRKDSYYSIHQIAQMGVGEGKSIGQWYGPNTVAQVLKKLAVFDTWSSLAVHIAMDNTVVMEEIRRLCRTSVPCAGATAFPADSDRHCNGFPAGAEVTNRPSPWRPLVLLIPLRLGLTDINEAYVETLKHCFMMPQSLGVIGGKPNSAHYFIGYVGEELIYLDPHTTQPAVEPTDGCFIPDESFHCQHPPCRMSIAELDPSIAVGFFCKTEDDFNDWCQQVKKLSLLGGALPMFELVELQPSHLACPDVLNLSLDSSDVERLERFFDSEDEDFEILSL
UCH37 DUB inh: blocks the human deubiquitinase UCH37 | purified proteasome/UCH37, Ub-AMC cleavage fluorescence | inhibition, % (no concentration beside the values) | hit rate 0.33% among 330,000;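 active = mean inhibition over replicate wells above about 20%, limit read from the data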;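 also: 0% = compound-free wells with enzyme and 100% = wells lacking proteasome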
Target sequence (Q9Y5K5 whole entry, looked up): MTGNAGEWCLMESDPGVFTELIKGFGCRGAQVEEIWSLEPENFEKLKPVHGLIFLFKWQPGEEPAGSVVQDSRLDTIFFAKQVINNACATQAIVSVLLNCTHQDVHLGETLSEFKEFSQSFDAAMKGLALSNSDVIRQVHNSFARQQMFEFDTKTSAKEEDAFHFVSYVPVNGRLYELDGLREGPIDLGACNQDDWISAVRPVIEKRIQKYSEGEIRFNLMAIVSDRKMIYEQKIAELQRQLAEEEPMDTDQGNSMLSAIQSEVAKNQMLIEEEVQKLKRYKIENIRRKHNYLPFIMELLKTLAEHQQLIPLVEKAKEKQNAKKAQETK
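system = Proteasome-associated human UCH37 deubiquitinase | amount = 0.15 nM proteasome as dispensed | medium = pH 7.4 Tris-HCl (50 mM) with ovalbumin, ATP-MgCl2, DTT | incubation = 30 min preincubation with enzyme, 25 min cleavage at room temperature | detection = AMC fluorescence 355/460 nm | read-out basis = percent inhibition | controls = no-proteasome and no-compound wells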
ALR inh: human ALR oxidase inhibition via reduced H2O2; purified ALR, DTT oxidation, H2O2 HRP-luminol luminescence; P55789; hit rate 3.8% among 290,000; inhibition, % (no concentration beside the values);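 active = mean replicate inhibition above about 79%, with every replicate also reaching it, limit read from the data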
NALP3 yeast conf: NALP3 inhibition confirmation in yeast; hit rate 81% among 1,300; shares compounds with NALP3 yeast inh; inhibition, % at 10 µM; yeast expressing human NALP3, luminescence; in the data active = inhibition above about 48%
Casp1 ASC ctr: caspase-1-ASC yeast counter-screen hit; shares compounds with NALP3 yeast inh; yeast expressing Caspase-1-ASC, luminescence counter screen; inhibition, % at 10 µM; hit rate 66% among 1,000; AID 488784
NALP3 yeast rt: yeast NALP3 inhibition, confirmed on retest; inhibition, % at 10 µM; yeast expressing human NALP3, luminescence read-out; hit rate 53% among 1,000; shares compounds with NALP3 yeast inh
* hit, by the source's call; ? = inconclusive; . = not tested or not shown. Rule as the data show it, unless noted: active = inhibition above about 50%; inactive = the rest.

SMILES	NALP1 inh	NALP3 yeast inh	Calb FLC	ATG4B inhibitor	UCH37 DUB inh	ALR inh	NALP3 yeast conf	Casp1 ASC ctr	NALP3 yeast rt
CC(=NNc1nc(-c2ccccc2F)nc2ccccc12)c1ccccc1O	.	.	.	.	2.8	.	.	.	.
CC(C)c1ccc2c(c1)C(c1cccs1)=NNC(c1ccncc1)=N2	4.2	28.3	20.0	-4.7	2.7	2.1	.	.	.
O=S(=O)(c1cccc(-c2csc(NN=Cc3ccco3)n2)c1)N1CCOCC1	.	.	.	.	1.5	.	.	.	.
COc1ccc2cc1Oc1ccc(cc1)C[C@H]1c3c(cc(OC)c4c3Oc3c(ccc5c3[C@H](C2)N(C)CC5)O4)CCN1C	.	68.6*	.	9.8	.	-3.2	53.0*	57.2*	69.4*
O=C(CNC(=O)c1ccc([N+](=O)[O-])cc1)NN=Cc1c[nH]c2ccccc12	.	.	.	.	1.8	.	.	.	.
CCOc1ccccc1NC(=O)COc1cccnc1[N+](=O)[O-]	.	58.8*	.	5.2	-0.4	-1.4	74.3*	.	.
COc1cccc(OC)c1C(=O)Nc1nc2ccc([N+](=O)[O-])cc2s1	7.0	54.8*	3.9	3.9	21.2*	0.1	74.2*	.	.
Cc1cccc(NC(=O)Nc2cnccn2)c1	21.7	2.3	0.4	-5.0	2.7	1.1	.	.	.
COc1cccc(C(C[N+](=O)[O-])c2c(C)[nH]n(-c3ccccc3)c2=O)c1 (configuration not stated)	84.7*	51.9*	-19.7	-4.5	.	-27.2	58.1*	20.6	22.0
O=C(NC(=S)Nc1cccc([N+](=O)[O-])c1)C1CCCC1	31.2	53.7*	5.5	-8.9	2.3	3.8	72.8*	60.2*	57.9*
CCc1nc(SCc2cccnc2)c2c(=O)n(C)c(=O)n(C)c2n1	.	53.3*	-13.4	0.9	.	2.4	67.5*	58.2*	47.8
Cc1nc2cc(NC(=O)c3ccc([N+](=O)[O-])s3)ccc2s1	13.0	60.6*	-8.9	-1.8	-0.2	-11.5	68.1*	.	.
Oc1ccc(N=Nc2ccc(Br)cc2)c(O)c1	23.0	57.9*	-2.7	2.1	.	98.9*	73.3*	43.8	35.9
CCc1noc(C)c1C(=O)Nc1nc2ccc(F)cc2s1	.	68.4*	13.2	1.1	2.1	-0.3	78.3*	75.0*	65.5*
O=C(Nc1cc(Cl)ccc1-n1cncn1)c1ccc([N+](=O)[O-])s1	45.2*	82.4*	39.9	8.5	2.1	-18.4	90.8*	.	.
O=C(CCl)Nc1ccc(N2CCCCCC2)cc1	19.3	59.8*	0.5	3.8	4.4	98.8*	77.2*	76.0*	53.0*
Cc1n[nH]c(=S)n1N=Cc1ccc(OCc2ccc(Cl)cc2)cc1	.	.	.	.	3.2	.	.	.	.
CSCC[C@H](NC(=O)C1CCC(CNC(=O)[C@@H](N)Cc2ccccc2)CC1)C(=O)O (some centres not stated)	.	.	.	.	1.9	.	.	.	.
CC(Oc1ccc(Br)cc1)C(=O)Nc1nc(-c2ccccn2)cs1 (configuration not stated)	6.7	50.8*	-4.2	12.8	.	0.5	77.0*	88.8*	80.8*
CC(=O)Nc1sc(NN=Cc2ccccc2)nc1-c1ccc(C)cc1	.	.	.	.	-4.3	.	.	.	.
Cc1ccc2nc(CCc3ccc(N)cc3)[nH]c2c1	1.4	20.6	-1.5	-4.5	1.7	99.4*	.	.	.
COc1cc(C2C(=O)c3ccccc3C2=O)ccc1O	18.8	65.8*	-6.6	-4.8	-144.6	.	68.4*	65.9*	46.0
Nc1nc(-c2ccc(Oc3ccccc3)cc2)cs1	98.5*	96.8*	13.3	12.8	3.2	99.2*	57.0*	98.8*	99.4*
Oc1ccc(N=Nc2n[nH]c(-c3ccc(Br)cc3)n2)cc1	11.0	.	23.1	5.2	6.0	-16.5	.	.	.
COc1ccccc1C=NNC(=O)CN(C1=NS(=O)(=O)c2ccccc21)c1ccccc1	.	.	.	.	-1.0	.	.	.	.
SMILES	NALP1 inh	NALP3 yeast inh	Calb FLC	ATG4B inhibitor	UCH37 DUB inh	ALR inh	NALP3 yeast conf	Casp1 ASC ctr	NALP3 yeast rt
CSc1nc2ccc(S(=O)(=O)N3CCCC3)cc2s1	12.9	84.6*	4.4	3.0	2.8	-10.0	86.1*	86.2*	80.4*
Cc1cc(Cl)n2c(nc3ccccc32)c1C#N	11.5	.	94.3*	-3.4	-37.4	.	.	.	.
CCc1ccccc1NN=C(C)c1c(O)cc(C)oc1=O	.	.	.	.	4.8	.	.	.	.
COc1ccc(-c2nc(CN3CCC(C(=O)NC4CCCC4)CC3)c(C)o2)cc1OC	-4.5	-1.6	-30.3	-0.7	-2.6	-6.3	.	.	.
O=C(O)c1ccccc1NS(=O)(=O)c1ccc(NN=Cc2ccccc2F)c([N+](=O)[O-])c1	.	18.1	.	39.8	18.1	11.0	.	.	.
CN(CCO)c1cc(N2CCCCC2)c2nonc2c1[N+](=O)[O-]	-0.8	12.8	-3.0	3.3	4.9	0.8	.	.	.
O=[N+]([O-])c1ccccc1C=NNc1nccnc1Cl	.	.	.	.	11.0	.	.	.	.
O=C(c1cc(-c2cccc(Cl)c2)on1)N1CCN(c2ccccc2)CC1	8.8	10.5	2.6	-0.8	3.0	.	.	.	.
CC(NC(=O)CSc1n[nH]c(N)n1)c1ccccc1 (configuration not stated)	5.2	25.8	-1.8	-6.5	0.0	.	.	.	.
Cc1ccc(OCCn2cnc(Cl)c2Cl)cc1	3.1	50.1*	-0.1	0.1	-2.2	-14.8	58.9*	.	.
O=C(CNc1cccc([N+](=O)[O-])c1)NN=Cc1ccc(F)cc1	.	.	.	.	3.4	.	.	.	.
COc1cccc(N2CCN(Cc3cccnc3)CC2)c1	9.9	-7.9	-0.1	-1.3	-1.1	91.5*	.	.	.
Oc1oc(-c2ccccc2)nc1C=Nc1nccs1	.	.	.	.	0.8	.	.	.	.
N#Cc1ccc(-c2csc(NNC(=O)c3ccc(Br)cc3)n2)cc1	13.4	51.1*	9.0	-26.2	2.7	1.6	51.0*	38.1	36.3
CCc1nnc(NC(=O)c2cccc(S(=O)(=O)N3CCc4ccccc43)c2)s1	2.2	8.8	-8.0	-20.0	-4.2	15.3	.	.	.
NC(=O)Cn1cc(C=NNS(=O)(=O)c2cccc([N+](=O)[O-])c2)c2ccccc21	.	.	.	.	2.7	.	.	.	.
Cc1c(/C(Cc2ccccc2)=N/O)c2ccccc2n1C	22.2	56.4*	19.0	-5.1	.	23.4	60.8*	51.5*	52.8*
O=c1c(=Cc2ccc(O)cc2)sc2nc(-c3ccccc3)c(-c3ccccc3)n12	.	.	.	.	9.2	.	.	.	.
CN(C)c1ccc(/C=N/NC(=O)c2ccccc2Cl)cc1	33.9	6.5	?	-9.8	.	98.3*	.	.	.
Cc1cc(C(=O)COC(=O)c2csc3c2CCCC3)c(C)n1C	-5.7	53.5*	-9.3	22.3	2.4	-0.7	62.3*	33.4	23.4
O=C(NN=Cc1cc(Br)c(Br)o1)c1cncc(Br)c1	.	.	.	.	5.6	.	.	.	.
CN1/C(=C\C(=O)c2cccs2)Sc2ccccc21	-4.4	62.3*	3.6	-5.8	-18.3	6.3	20.7	.	.
